From ChEMBL document CHEMBL3102741, “A novel 2,3-diphenyl-4H-pyrido[1,2-a]pyrimidin-4-one derivative inhibits endothelial cell dysfunction and smooth muscle cell proliferation/activation” (Eur J Med Chem, 2014)
The source made the active and inactive calls. No cut-off for these calls is given here.

What was measured:
HUVEC [1] = experiment: Cytotoxicity against HUVEC assessed as cell viability up to 50 uM after 24 to 72 hrs by WST-1 assay; assay type: cell-based; details: human
How it was run: (§1)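 HUVECs were exposed to compound (10, 25, 50 µM; 0.1% DMSO vehicle) for 24 h or 72 h. WST-1 premix was added for a further 2 h, and formazan absorbance was read at 450 nm as a measure of mitochondrial dehydrogenase activity. Three independent experiments, each with n = 6 replicates.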

HUVEC [2] = experiment: Antiinflammatory activity in HUVEC assessed as inhibition of TNF-alpha-induced VCAM1 expression incubated for 1 hr prior to TNF-alpha challenge measured after overnight incubation by enzyme immunoassay method; assay type: functional, Homo sapiens
How it was run: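 Confluent HUVECs in 96-well plates were pre-treated 1 h with compound (25 µM), then stimulated with TNF-α 10 ng/mL overnight. Cell-surface VCAM-1 was measured by cell-surface enzyme immunoassay. Three independent experiments, each with n = 8 replicates.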

HUVEC [3] = experiment: Cytotoxicity against HUVEC assessed as cell detachment at 10 to 50 uM after 72 hrs by phase-contrast microscopy; assay type: cell-based; details: human
How it was run: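 After 72 h of treatment with compound at concentrations up to 50 µM, HUVEC morphology was examined by phase-contrast microscopy.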

HUVEC [4] = experiment: Cytotoxicity against HUVEC assessed as cell viability at 10 to 50 uM after 24 to 72 hrs by WST-1 assay relative to untreated control; assay type: cell-based; details: human; how it was run: as §1
HUVEC [5] = experiment: Cytotoxicity against HUVEC assessed as cell viability at 10 uM after 24 to 72 hrs by WST-1 assay relative to untreated control; assay type: cell-based; details: human
How it was run: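 HUVECs (used up to fifth passage from primary culture) in 96-well plates exposed to compound for 24 h or 72 h, DMSO final ≤0.1% as vehicle; WST-1 premix added for further 2 h, absorbance at 450 nm; viability relative to untreated cells. Morphology also checked by phase-contrast microscopy. Mean of three independent experiments, each n = 6 replicates.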

HUVEC [6] = experiment: Antiinflammatory activity in HUVEC assessed as reduction in TNF-alpha-induced VCAM1 mRNA expression at 10 to 25 uM incubated for 1 hr prior to TNF-alpha challenge measured after 4 hrs by RT-PCR analysis relative to control; assay type: functional, cell-based; details: Homo sapiens
How it was run: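 HUVECs were pre-treated 1 h with compound, then exposed to TNF-α 10 ng/mL for 4 h. Total RNA was extracted and VCAM-1 with GAPDH amplified by RT-PCR (VCAM-1 30 cycles, 55 °C annealing). Bands were quantified by densitometry and normalized to GAPDH. Mean ± SEM of three determinations.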

Homo sapiens [7] = organism: Homo sapiens; experiment: Inhibition of PDGF-BB-induced COX-2 mRNA expression in HAoSMC at 1 to 25 uM incubated for 1 hr prior to PDGF-BB challenge measured after overnight incubation by RT-PCR analysis relative to control; assay type: functional
How it was run: (§2)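 Confluent cells (HAoSMCs at passages 20–30, HUVECs up to fifth passage) were pre-treated 1 h with compound (1, 10, 25 µM) or 0.1% DMSO, then stimulated with PMA 10 nM, PDGF-BB 20 ng/mL or TNF-α 10 ng/mL overnight. Total RNA was extracted and RT-PCR run with GAPDH co-amplified. Bands were quantified by densitometry and normalized to GAPDH. Three determinations.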

Homo sapiens [8] = organism: Homo sapiens; experiment: Antiinflammatory activity in HAoSMC assessed as inhibition of PMA-induced MMP-9 mRNA expression at 10 to 25 uM incubated for 1 hr prior to PMA challenge measured after overnight incubation by RT-PCR analysis; assay type: functional; how it was run: as §2
Homo sapiens [9] = organism: Homo sapiens; experiment: Inhibition of PMA-induced COX-2 mRNA expression in HAoSMC at 1 to 25 uM incubated for 1 hr prior to PMA challenge measured after overnight incubation by RT-PCR analysis relative to control; assay type: functional; how it was run: as §2
HUVEC [10] = experiment: Effect on TNF-alpha-induced COX-2 mRNA expression in HUVEC at 1 to 25 uM incubated for 1 hr prior to TNF-alpha challenge measured after overnight incubation by RT-PCR analysis relative to control; assay type: ADME, cell-based; details: human; how it was run: as §2
Homo sapiens [11] = organism: Homo sapiens; experiment: Cytotoxicity against HAoSMC assessed as inhibition of PDGF-BB-induced cell growth incubated for 1 hr prior to PDGF-BB challenge measured after 48 hrs by BrdU incorporation assay; assay type: functional
How it was run: (§3)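 Cells at about 70% confluence were serum-starved overnight, pre-treated 1 h with compound (1–25 µM), then grown with or without PDGF-BB (HAoSMCs) or ECGF (HUVECs), each at 20 ng/mL, for 48 h. Cells were BrdU-labelled, fixed and immunostained, and absorbance was read at 450 nm. Three experiments, n = 8 each.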

[12] = target: T1, Prostaglandin G/H synthase 2 (Homo sapiens) (UniProt P35354); experiment: Inhibition of COX2 in HUVEC assessed as TNF-alpha-induced PGE2 production at 1 to 25 uM incubated for 1 hr prior to TNF-alpha challenge measured after overnight incubation by competitive enzyme immunoassay
T1 sequence (whole entry): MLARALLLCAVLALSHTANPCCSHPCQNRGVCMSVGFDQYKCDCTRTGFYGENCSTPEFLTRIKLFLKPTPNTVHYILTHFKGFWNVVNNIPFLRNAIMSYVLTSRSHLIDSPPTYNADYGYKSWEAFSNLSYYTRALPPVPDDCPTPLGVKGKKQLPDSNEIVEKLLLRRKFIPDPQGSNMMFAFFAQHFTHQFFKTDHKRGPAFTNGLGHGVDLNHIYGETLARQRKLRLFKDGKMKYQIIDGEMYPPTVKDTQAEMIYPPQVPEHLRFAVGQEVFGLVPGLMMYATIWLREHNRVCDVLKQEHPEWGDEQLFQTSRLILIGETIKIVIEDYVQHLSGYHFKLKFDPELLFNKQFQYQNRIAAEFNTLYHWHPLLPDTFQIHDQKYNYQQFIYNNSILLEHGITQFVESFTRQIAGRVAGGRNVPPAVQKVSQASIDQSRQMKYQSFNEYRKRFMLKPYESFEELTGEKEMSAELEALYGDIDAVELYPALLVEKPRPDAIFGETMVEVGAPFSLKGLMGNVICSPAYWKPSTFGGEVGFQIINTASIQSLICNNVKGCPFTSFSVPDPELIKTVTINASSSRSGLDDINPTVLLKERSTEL
How it was run: (§4)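 Cells were pre-treated 1 h with compound (1–25 µM), then stimulated overnight with PMA 10 nM (HAoSMCs) or TNF-α 10 ng/mL (HUVECs). Conditioned medium was centrifuged, and PGE2 and PGI2 (as 6-keto-PGF1α) were measured by competitive EIA in pg/mL. Three independent experiments in duplicate.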

HUVEC [13] = experiment: Effect on TNF-alpha-induced COX-2 protein expression in HUVEC at 1 to 25 uM incubated for 1 hr prior to TNF-alpha challenge measured after overnight incubation by EIA assay relative to control; assay type: ADME, cell-based; details: human
How it was run: (§5)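 Cells were pre-treated 1 h with compound, then stimulated overnight with PMA 10 nM, TNF-α 10 ng/mL (HUVECs) or PDGF-BB 20 ng/mL (HAoSMCs). Monolayers were fixed and permeabilized in cold acetone on ice for 2 min. They were probed with goat anti-COX-2 and then HRP anti-goat IgG, developed with TMB for 30 min, stopped with 0.18 M H2SO4, and read at 450 nm. Three experiments, n = 6 each.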

HUVEC [14] = experiment: Effect on PMA-induced COX-2 protein expression in HUVEC at 1 to 25 uM incubated for 1 hr prior to PMA challenge measured after overnight incubation by EIA assay relative to control; assay type: ADME, cell-based; details: human; how it was run: as §5
Homo sapiens [15] = organism: Homo sapiens; experiment: Inhibition of PDGF-BB-induced COX-2 protein expression in HAoSMC incubated for 1 hr prior to PDGF-BB challenge measured after overnight incubation by EIA assay relative to control; assay type: functional; how it was run: as §5
Homo sapiens [16] = organism: Homo sapiens; experiment: Inhibition of PMA-induced COX-2 protein expression in HAoSMC at 1 to 25 uM incubated for 1 hr prior to PMA challenge measured after overnight incubation by EIA assay relative to control; assay type: functional; how it was run: as §5
HUVEC [17] = experiment: Effect on PMA-induced COX-2 mRNA expression in HUVEC at 1 to 25 uM incubated for 1 hr prior to PMA challenge measured after overnight incubation by RT-PCR analysis relative to control; assay type: ADME, cell-based; details: human; how it was run: as §2
HUVEC [18] = experiment: Cytotoxicity against HUVEC assessed as inhibition of ECGF-induced cell growth at 1 to 25 uM incubated for 1 hr prior to ECGF challenge measured after 48 hrs by BrdU incorporation assay relative to control; assay type: cell-based; details: human; how it was run: as §3
[19] = target: T1, Prostaglandin G/H synthase 2 (Homo sapiens); experiment: Inhibition of COX2 in HUVEC assessed as TNF-alpha-induced PGI2 production at 1 to 25 uM incubated for 1 hr prior to TNF-alpha challenge measured after overnight incubation by competitive enzyme immunoassay; how it was run: as §4
[20] = target: Matrix metalloproteinase-9 (Homo sapiens) (UniProt P14780); experiment: Inhibition of PMA-induced MMP9 activity in HAoSMC at 25 uM after 24 hrs by gelatin zymography relative to control
How it was run: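 HAoSMCs were treated with PMA 10 nM in serum-free medium, with or without compound (10, 25 µM), for 24 h. Conditioned medium ([…]) was run on 11% SDS-PAGE containing 0.1% gelatin at 125 V and 4 °C. Gels were washed in Triton X-100, incubated 24 h at 37 °C in Tris pH 7.5/CaCl2 buffer, and Coomassie-stained. Lysis bands were quantified by densitometry.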

HUVEC [21] = experiment: Cytotoxicity against HUVEC at 1 to 25 uM after 48 hrs by BrdU incorporation assay relative to untreated control; details: human
[22] = target: T1, Prostaglandin G/H synthase 2 (Homo sapiens); experiment: Inhibition of COX2 in HAoSMC assessed as PMA-induced PGE2 production at 1 to 25 uM incubated for 1 hr prior to PMA challenge measured after overnight incubation by competitive enzyme immunoassay; how it was run: as §4

Chain of Matrix metalloproteinase-9 (Homo sapiens) (P14780 whole entry): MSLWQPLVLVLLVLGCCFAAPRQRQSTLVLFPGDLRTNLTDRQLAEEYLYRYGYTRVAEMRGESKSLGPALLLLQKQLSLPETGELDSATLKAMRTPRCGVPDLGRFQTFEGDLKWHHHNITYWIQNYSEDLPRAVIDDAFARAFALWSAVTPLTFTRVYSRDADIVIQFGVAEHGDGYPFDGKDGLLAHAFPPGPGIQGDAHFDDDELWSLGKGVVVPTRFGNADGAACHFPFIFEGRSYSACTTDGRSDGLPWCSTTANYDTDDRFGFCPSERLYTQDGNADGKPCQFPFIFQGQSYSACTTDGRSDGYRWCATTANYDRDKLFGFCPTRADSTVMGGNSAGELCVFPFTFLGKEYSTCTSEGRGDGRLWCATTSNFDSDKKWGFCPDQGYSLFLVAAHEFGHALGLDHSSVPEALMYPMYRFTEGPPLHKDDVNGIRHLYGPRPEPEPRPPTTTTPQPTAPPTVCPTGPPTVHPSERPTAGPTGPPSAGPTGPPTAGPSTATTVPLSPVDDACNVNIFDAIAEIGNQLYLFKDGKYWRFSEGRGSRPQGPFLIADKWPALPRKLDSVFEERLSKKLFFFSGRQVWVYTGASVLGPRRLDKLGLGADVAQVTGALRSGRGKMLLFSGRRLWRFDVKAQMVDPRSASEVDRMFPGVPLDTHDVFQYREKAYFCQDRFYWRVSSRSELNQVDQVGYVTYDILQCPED

SMILES	Activity (HUVEC [1])	inhibition (INH) (HUVEC [2]) [%]	Activity (HUVEC [3])	Activity (HUVEC [4])	other results
COc1ccc(-c2nc3ccccn3c(=O)c2-c2ccc(OC)c(OC)c2)cc1	Non-toxic	15			
COc1ccc(-c2c(-c3ccccc3)nc3ccccn3c2=O)cc1	Non-toxic	12			
O=c1c(-c2ccccc2)c(-c2ccccc2)nc2ccccn12	Non-toxic	8.5			
COc1ccc(-c2c(-c3ccccc3)nc3ccccn3c2=O)cc1OC	Non-toxic	12			
O=c1cc(-c2ccc(O)cc2)oc2cc(O)cc(O)c12 [APIGENIN]			Toxic	Toxic	Activity (HUVEC [5]): Toxic
COc1ccc(-c2nc3ccccn3c(=O)c2-c2ccccc2)cc1	Non-toxic	8.9			
O=c1c(O)c(-c2ccc(O)c(O)c2)oc2cc(O)cc(O)c12 [QUERCETIN]			Toxic	Toxic	Activity (HUVEC [5]): Toxic
COc1ccc(-c2nc3ccccn3c(=O)c2-c2ccccc2)cc1OC	Non-toxic	37	Non-toxic	Non-toxic	inhibition (HUVEC [6]): Active; inhibition (Homo sapiens [7]): Active; inhibition (Homo sapiens [8]): Active; inhibition (Homo sapiens [9]): Active; Activity (HUVEC [10]): Non-toxic; inhibition (Homo sapiens [11]): Dose-dependent effect; inhibition [12]: inactive; Activity (HUVEC [13]): Non-toxic; Activity (HUVEC [14]): Non-toxic; inhibition (Homo sapiens [15]): Dose-dependent effect; inhibition (Homo sapiens [16]): Active; Activity (HUVEC [17]): Non-toxic; Activity (HUVEC [18]): Non-toxic; inhibition [19]: inactive; inhibition (HUVEC [2]; Homo sapiens): Dose-dependent effect; inhibition [20]: Active; Activity (HUVEC [21]): Non-toxic; inhibition [22]: Active
COc1ccc(-c2nc3ccccn3c(=O)c2-c2ccc(OC)cc2)cc1	Non-toxic	9.6			
COc1ccc(-c2c(-c3ccc(OC)c(OC)c3)nc3ccccn3c2=O)cc1	Non-toxic	10.3			
